Measured values from different studies.
Target: Glycogen synthase kinase-3 beta (GSK3B, Homo sapiens, UniProt P49841)
Mode: inhibitor

SMILES | assay | conditions | inhibition [%]
Nc1nc(Nc2ccc(S(N)(=O)=O)cc2)sc1C(=O)c1ccccc1[N+](=O)[O-] | enzyme activity | 0.1 µM | 60 to 66
CC(C)NCC(O)c1ccc(NS(C)(=O)=O)cc1 (centres unmarked) | enzyme activity, ADP detection | 100 µM | 8.4
COc1cc2ncnc(Nc3ccc(Oc4ccccc4)cc3C)c2cc1OC | enzyme activity | 1 µM | -2
COc1cccc2c(NCc3ccccc3)nc(-n3c(N)nc4ccccc43)nc12 | target engagement in cells, chemoproteomics | 20 mM | 1
O=C1CN(/N=C/c2ccc(-c3ccc([N+](=O)[O-])cc3)o2)C(O)=N1 | enzyme activity, ADP detection | 100 µM | 31.2
O=C(CSc1nc2nccnc2c(=O)n1CCc1ccccc1)Nc1nccs1 | enzyme activity | 10 µM | -5
CSc1nc(C)c(-c2ccnc(Nc3ccc(N4CCOCC4)cc3)c2)[nH]1 | enzyme activity | 10 µM | 5.7
NS(=O)(=O)Cc1noc2ccccc12 | enzyme activity, ADP detection | 100 µM | 21.9
CCCCNc1ncc2c(-c3ccc(F)cc3)nn(C[C@H]3CC[C@H](N)CC3)c2n1 | target engagement in cells, chemoproteomics | 20 mM | 4.2
C=CC(=O)Nc1cc(Nc2nccc(Nc3cc(Cl)c(F)cc3C(C)(C)O)n2)c(OC)cc1N1CC[C@@H](N(C)C)C1 | enzyme activity | 1 µM | 9
CCN(CC)CCNC(=O)c1c(C)[nH]c(/C=C2\C(=O)Nc3ccc(F)cc32)c1C | enzyme activity | 10 µM | 3
CN(c1ncccc1CNc1nc(Nc2ccc3c(c2)CC(=O)N3)ncc1C(F)(F)F)S(C)(=O)=O | enzyme activity | 1 µM | 92.7
COc1cc(-c2coc3cc(OC)c(OC)c(OC)c3c2=O)cc(OC)c1OC | enzyme activity, ADP detection | 100 µM | 3
CN(C)C1CCN(CC#Cc2nn(C3CCCC3)c3nc(NCc4ccccc4)ncc23)C1 (centres unmarked) | enzyme activity, FRET | 1 µM | -1
